SMILES strings stand for the structures. In brackets after ≈: the same amount, converted by molar mass.

Data set [1] addresses T1, Leucine--tRNA ligase, mitochondrial (Homo sapiens, UniProt Q15031).
T1 sequence (Q15031 whole entry): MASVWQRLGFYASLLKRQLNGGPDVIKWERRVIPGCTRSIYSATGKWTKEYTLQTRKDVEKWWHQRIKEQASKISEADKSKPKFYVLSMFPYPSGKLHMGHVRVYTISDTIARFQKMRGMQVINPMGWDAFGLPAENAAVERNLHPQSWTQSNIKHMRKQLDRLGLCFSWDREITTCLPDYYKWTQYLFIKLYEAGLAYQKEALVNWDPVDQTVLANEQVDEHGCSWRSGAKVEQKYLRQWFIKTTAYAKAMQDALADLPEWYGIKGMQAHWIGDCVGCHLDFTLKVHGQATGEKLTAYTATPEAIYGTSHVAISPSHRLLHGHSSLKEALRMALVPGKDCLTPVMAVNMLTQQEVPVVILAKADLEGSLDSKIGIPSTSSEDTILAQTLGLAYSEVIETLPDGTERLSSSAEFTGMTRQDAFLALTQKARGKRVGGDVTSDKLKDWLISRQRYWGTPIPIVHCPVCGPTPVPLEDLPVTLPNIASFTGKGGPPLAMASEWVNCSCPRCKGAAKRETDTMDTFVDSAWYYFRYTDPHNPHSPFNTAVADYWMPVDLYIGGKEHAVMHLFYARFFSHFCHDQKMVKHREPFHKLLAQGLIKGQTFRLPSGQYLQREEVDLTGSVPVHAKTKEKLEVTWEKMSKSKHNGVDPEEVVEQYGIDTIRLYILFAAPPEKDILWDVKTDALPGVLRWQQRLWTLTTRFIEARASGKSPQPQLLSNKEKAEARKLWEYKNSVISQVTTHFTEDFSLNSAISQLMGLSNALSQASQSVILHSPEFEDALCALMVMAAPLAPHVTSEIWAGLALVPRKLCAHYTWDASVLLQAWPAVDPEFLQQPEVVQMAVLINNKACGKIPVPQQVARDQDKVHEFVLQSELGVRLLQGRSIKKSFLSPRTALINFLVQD
The data set is described as follows: Inhibition of human N-terminal 6His-tagged mitochondrial LeuRS expressed in Escherichia coli BL21(DE3) assessed as L-[14C]leucine incorporation in to Escherichia coli tRNA after 20 mins by liquid scintillation counting analysis. Summed up: (§1)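 N-terminal His6-tagged LeuRS expressed in E. coli BL21(DE3), codon-optimized. 50 mM HEPES-KOH pH 8.0, 30 mM MgCl2, 30 mM KCl, 13 μM L-[14C]leucine, 15 μM tRNA (E. coli total; brewer's yeast for human cytoplasmic enzyme), 0.02% BSA, 1 mM DTT, 30 °C. Inhibitor preincubated 20 min, started with 4 mM ATP, TCA-quenched after 7 min, filtered, scintillation counted; four-parameter logistic IC50.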

Data set [2] has as its system Mycobacterium tuberculosis. The data set is described as follows: Antimicrobial activity against Mycobacterium tuberculosis H37Rv. Format: functional.
For another data set, the system named is cytoplasmic LeuRS. Nature of the data set: Selectivity index, ratio of EC50 for inhibition of cytoplasmic LeuRS in HepG2 cells assessed as reduction in protein synthesis to MIC for Mycobacterium tuberculosis H37Rv. Format: toxicity, cell-based. Conditions: human, read-out: Selectivity Index. Summed up: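 Ratio of HepG2 protein-synthesis EC50 to MIC against M. tuberculosis H37Rv.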

In data set [3] the test system is Mycobacterium tuberculosis. The data set is described as follows: Antimicrobial activity against Mycobacterium tuberculosis H37Rv infected in C57BL/6J mouse assessed as 2 log reduction in bacterial load in lungs administered qd for 8 consecutive days starting on day 1 post infection measured 24 hrs post last dose. Format: functional.
The subject of another data set is HepG2. The data set is described as follows: Cytotoxicity against human HepG2 cells assessed as reduction in cell viability after 48 hrs by CellTiter-Glo assay. Format: cell-based. Conditions: HepG2, 48 h. In a few lines: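 HepG2 cells seeded at 10 000/well in EMEM with 5% FCS and 2 mM glutamine. After 24 h, ten 1:2 serial compound dilutions (0.5% DMSO final) added in duplicate for 48 h. Read-out by CellTiter-Glo luminescence per table footnote; the method text also describes resazurin fluorescence (ex 515/em 590 nm). Sigmoidal variable-slope fit.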

The target in data set [4] is Leucine--tRNA ligase, cytoplasmic (Homo sapiens, UniProt Q9P2J5). Nature of the data set: Inhibition of cytoplasmic LeuRS in human HepG2 cells assessed as reduction in protein synthesis preincubated for 48 hrs followed by L-[14C]leucine addition measured after 3 hrs by liquid scintillation counting analysis. Format: cell-based. Summed up:
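HepG2 cells in DMEM/10% FCS, 3000 cells/well, exposed to compound dilutions (0.5% DMSO final) for 48 h at 37 °C. Medium then replaced with fresh medium containing 0.5 μCi L-[14C]leucine and the same compound levels for 3 h. Cells trypsinised, precipitated in ice-cold 20% TCA, filtered, washed, scintillation counted; curve-fit EC50; mean of at least duplicates.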

The target of a further data set is T2, Leucine--tRNA ligase (Mycobacterium tuberculosis (strain ATCC 25618 / H37Rv), UniProt P9WFV1).
T2 sequence (P9WFV1 whole entry): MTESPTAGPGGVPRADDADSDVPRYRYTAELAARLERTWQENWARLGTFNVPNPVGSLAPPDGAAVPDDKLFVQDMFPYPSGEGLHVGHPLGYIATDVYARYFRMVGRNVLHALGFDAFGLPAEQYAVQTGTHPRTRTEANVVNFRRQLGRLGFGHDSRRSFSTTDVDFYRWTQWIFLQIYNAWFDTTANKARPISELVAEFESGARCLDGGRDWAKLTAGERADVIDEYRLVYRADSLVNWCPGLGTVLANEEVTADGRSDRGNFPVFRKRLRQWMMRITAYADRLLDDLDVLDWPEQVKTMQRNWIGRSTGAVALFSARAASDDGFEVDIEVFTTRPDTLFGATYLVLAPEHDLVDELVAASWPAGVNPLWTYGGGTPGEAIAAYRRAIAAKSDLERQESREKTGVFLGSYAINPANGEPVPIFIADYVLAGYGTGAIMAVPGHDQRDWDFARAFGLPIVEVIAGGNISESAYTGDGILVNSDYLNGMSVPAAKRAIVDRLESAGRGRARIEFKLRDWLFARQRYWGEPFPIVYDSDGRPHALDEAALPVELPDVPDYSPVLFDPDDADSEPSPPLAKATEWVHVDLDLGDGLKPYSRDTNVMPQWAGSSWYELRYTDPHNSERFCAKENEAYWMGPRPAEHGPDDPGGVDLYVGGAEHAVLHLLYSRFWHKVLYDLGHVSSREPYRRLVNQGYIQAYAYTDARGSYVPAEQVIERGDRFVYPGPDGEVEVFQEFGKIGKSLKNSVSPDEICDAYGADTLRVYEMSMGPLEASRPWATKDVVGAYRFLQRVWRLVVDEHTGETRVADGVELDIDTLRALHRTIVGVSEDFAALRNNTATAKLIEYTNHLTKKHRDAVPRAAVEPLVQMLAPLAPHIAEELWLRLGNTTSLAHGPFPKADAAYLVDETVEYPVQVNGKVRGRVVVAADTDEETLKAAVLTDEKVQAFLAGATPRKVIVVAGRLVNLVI
The data set is described as follows: Inhibition of Mycobacterium tuberculosis H37Rv N-terminal 6His-tagged LeuRS expressed in Escherichia coli BL21(DE3) assessed as L-[14C]leucine incorporation in to Escherichia coli tRNA after 20 mins by liquid scintillation counting analysis. In a few lines:
as §1

Sequence of Leucine--tRNA ligase, cytoplasmic (Q9P2J5 whole entry): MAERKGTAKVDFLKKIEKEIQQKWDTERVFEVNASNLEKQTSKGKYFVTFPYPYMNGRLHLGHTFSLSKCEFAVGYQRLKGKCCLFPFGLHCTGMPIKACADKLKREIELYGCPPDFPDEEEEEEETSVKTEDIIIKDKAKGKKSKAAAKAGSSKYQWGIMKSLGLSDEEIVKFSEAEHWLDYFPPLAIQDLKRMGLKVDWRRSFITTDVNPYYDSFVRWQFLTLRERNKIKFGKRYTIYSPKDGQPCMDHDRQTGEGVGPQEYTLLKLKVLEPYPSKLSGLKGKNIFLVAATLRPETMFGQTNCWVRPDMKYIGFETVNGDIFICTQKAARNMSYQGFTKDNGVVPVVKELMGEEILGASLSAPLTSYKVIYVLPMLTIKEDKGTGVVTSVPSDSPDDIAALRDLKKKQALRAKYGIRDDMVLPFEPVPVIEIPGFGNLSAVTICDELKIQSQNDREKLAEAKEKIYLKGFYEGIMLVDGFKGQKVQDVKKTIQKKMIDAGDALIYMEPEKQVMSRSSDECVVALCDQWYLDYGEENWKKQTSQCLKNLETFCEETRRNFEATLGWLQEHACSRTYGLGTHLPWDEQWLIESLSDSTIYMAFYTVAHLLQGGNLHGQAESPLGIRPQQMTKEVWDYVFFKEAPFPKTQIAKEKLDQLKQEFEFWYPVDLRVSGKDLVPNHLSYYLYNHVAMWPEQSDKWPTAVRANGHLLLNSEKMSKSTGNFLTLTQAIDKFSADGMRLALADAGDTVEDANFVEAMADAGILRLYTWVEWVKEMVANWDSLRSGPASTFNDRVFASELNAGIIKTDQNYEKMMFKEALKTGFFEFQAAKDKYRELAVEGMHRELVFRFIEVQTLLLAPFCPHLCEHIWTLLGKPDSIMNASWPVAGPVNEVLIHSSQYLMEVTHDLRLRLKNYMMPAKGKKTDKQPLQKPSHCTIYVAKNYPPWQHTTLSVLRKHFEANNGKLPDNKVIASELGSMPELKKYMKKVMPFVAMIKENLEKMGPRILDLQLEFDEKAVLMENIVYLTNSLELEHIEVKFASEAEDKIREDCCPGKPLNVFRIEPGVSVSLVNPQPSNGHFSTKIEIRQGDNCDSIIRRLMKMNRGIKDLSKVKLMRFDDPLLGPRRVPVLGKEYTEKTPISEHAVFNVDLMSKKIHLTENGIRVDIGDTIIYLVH

Regarding `Cl.NC[C@H]1OB(O)c2c(OCCO)ccc(Cl)c21`, the IC50 in data set [1] is over 300 µM; at Leucine--tRNA ligase, 0.2 µM. This compound showed an MIC in data set [2] of 0.08 µM. Also, the selectivity ratio with cytoplasmic LeuRS is 1710. Besides, the ED99 in data set [3] worked out at 0.4 mg/kg. Also, the EC50 with HepG2 was found to be 381 µM; in data set [4] it was 137 µM.

Take `CCOc1ccc(Br)c2c1B(O)O[C@@H]2CN`: the IC50 in data set [1] was over 300 µM; on Leucine--tRNA ligase, 0.075 µM. Moreover, it took 0.1 µM (≈ 0.0286 µg/mL) to inhibit growth in data set [2] (MIC). The selectivity ratio with cytoplasmic LeuRS was found to be 305. In addition, the ED99 in data set [3] is under 1 mg/kg. Moreover, the EC50 in the data set with HepG2 is 47.1 µM; in data set [4], 30.5 µM.

Source of the values: ChEMBL document CHEMBL4017537, “Discovery of a Potent and Specific M. tuberculosis Leucyl-tRNA Synthetase Inhibitor: (S)-3-(Aminomethyl)-4-chloro-7-(2-hydroxyethoxy)benzo[c][1,2]oxaborol-1(3H)-ol (GSK656)” (J Med Chem, 2017).
